# From PubChem BioAssay
# pPAFAH FP inh: pPAFAH (human) enzyme inhibition. inhibition, % at 3.39 µM. recombinant pPAFAH, FP-rhodamine probe fluorescence polarization. hit rate 1.5% among 330,000. Q13093;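 active means inhibition above the mean inhibition across the screen plus 3 SD, cut at about 25% in these data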;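 further: inhibitors block binding of the rhodamine activity-based probe so polarization drops; 0% = enzyme with DMSO and 100% = wells lacking pPAFAH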
# Target sequence (Q13093 whole entry, looked up): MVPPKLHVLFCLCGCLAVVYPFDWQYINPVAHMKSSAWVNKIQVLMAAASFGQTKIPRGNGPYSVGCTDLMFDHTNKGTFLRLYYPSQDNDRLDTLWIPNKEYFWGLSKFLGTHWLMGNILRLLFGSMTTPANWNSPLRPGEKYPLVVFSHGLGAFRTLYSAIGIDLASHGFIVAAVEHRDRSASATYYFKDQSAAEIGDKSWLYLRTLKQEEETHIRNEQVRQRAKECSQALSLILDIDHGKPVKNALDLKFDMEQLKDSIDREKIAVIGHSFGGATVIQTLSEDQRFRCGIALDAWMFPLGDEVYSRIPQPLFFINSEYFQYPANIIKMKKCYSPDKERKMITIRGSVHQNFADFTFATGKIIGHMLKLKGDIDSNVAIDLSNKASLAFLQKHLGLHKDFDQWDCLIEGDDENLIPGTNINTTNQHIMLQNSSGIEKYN
# PAFAH1B2 FP inh: blocks human PAF acetylhydrolase 1b catalytic subunit 2 | P68402 | recombinant PAFAH1B2, FP-rhodamine activity probe, fluorescence polarization | inhibition, % at 3.39 µM | hit rate 1.2% among 340,000 | AID 492953;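 active means inhibition above the mean of all tested compounds plus 3 SD, cut at about 24% in these data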;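 further: 0% = enzyme with DMSO and 100% = wells lacking PAFAH1B2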
# PAFAH1B3 FP inh: PAFAH1B3 (human) inhibition; Q15102; recombinant PAFAH1B3, FP-rhodamine probe, fluorescence polarization; inhibition, % at 3.39 µM; hit rate 0.28% among 340,000;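 active means inhibition above the screen-wide average of all tested compounds plus 3 SD, cut at about 25% in these data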;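 further: 0% = enzyme with DMSO only and 100% = wells lacking PAFAH1B3 protein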
# Target sequence (Q15102 whole entry, looked up): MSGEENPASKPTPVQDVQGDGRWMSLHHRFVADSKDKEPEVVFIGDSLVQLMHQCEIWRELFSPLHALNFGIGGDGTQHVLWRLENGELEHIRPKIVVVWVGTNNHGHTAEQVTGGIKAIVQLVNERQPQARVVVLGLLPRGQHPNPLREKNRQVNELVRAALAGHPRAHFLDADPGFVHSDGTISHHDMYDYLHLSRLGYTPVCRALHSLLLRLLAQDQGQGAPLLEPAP
# HTRA1 inhibitor: blocks human HTRA1 serine peptidase; AID 504803; inhibition, % at 5.96 µM; recombinant HTRA1, FP-rhodamine activity-based probe, fluorescence polarization; hit rate 0.5% among 340,000; in the data active means inhibition above about 36%;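 further: 0% = enzyme with DMSO and 100% = wells lacking enzyme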
# PAFAH2 inh: PAFAH2 (human) inhibition; Q99487; recombinant PAFAH2, FP-rhodamine activity probe, fluorescence polarization; inhibition, % at 3.39 µM; hit rate 0.99% among 340,000; AID 492956;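 active means inhibition above the mean over all tested compounds plus 3 SD, cut at about 30% in these data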;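 further: inhibitors block probe labeling of enzyme so polarization drops; 0% = enzyme with DMSO and 100% = wells lacking PAFAH2 protein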
# ABHD4 inh: inhibits mouse alpha/beta hydrolase domain 4. AID 720543. hit rate 0.54% among 370,000. inhibition, % at 8.92 µM. Q8VD66. purified mABHD4, FP-Rh probe fluorescence polarization;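 active means inhibition exceeding the mean over every tested compound plus 3 SD, cut at about 30% in these data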;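 further: 0% = plate median of compound wells and 100% = S159A mutant with DMSO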
#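 Assay system: mouse ABHD4 enzyme, wild type / Also added: fluorescent activity-based probe FP-Rh / Doses: single nominal dose of 8.92 µM, 0.89% DMSO final / Timing: 45 min compound pre-incubation plus 60 min probe step, 25 °C / Signal: FP readout, ex 525 nm / em 598 nm / Control set: S159A mutant/DMSO as 100%, compound-well median as 0%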
# Numbers without * were called inactive; nt = no result shown; ! = repeats disagree. The list is not random: actives were taken first. Their share in the collection is about 2.8%.
SMILES,pPAFAH FP inh,PAFAH1B2 FP inh,PAFAH1B3 FP inh,HTRA1 inhibitor,PAFAH2 inh,ABHD4 inh
O=C(Nc1ccc(S(=O)(=O)Nc2nccs2)cc1)c1cc(-c2ccccc2Cl)nc2ccccc12,25*,3,10,-59,-2,-56
O=C(CN1C(=O)/C(=C/c2ccco2)SC1=S)Nc1ccc(O)c(C(=O)O)c1,33*,4,19,3,14,-29
CCOc1ccccc1NC(=O)C(=O)N/N=C/c1cc(Br)ccc1O,26*,5,4,14,10,14
O=C(Cc1ccc(Br)cc1)NCCc1ccc(Cl)cc1Cl,0,27*,-2,-15,-4,-9
Cc1ccn2cc(CCNS(=O)(=O)c3ccc([N+](=O)[O-])cc3)nc2c1,30*,11,11,6,-3,2
O=C(COC(=O)CCC1CCCC1)Nc1cccc(S(=O)(=O)N2CCOCC2)c1,25*,-2,-2,-18,15,-2
NNC(=O)c1ccc(COc2ccc(Br)cc2)o1,1,25*,-1,-17,1,-4
COC(=O)C1=C(C)N(Cc2cccc(C(F)(F)F)c2)C(=NCc2ccc(OC)cc2)NC1c1ccccc1C(F)(F)F (configuration not stated),nt,nt,nt,nt,nt,7
N#CC1=C2SCN(c3ccccc3)CN2C(=O)CC1c1cccs1 (configuration not stated),24,5,5,-3,2,15
COc1ccc(-c2nnc(SCC(=O)N/N=C(\C)c3ccc(-c4ccccc4)cc3)n2-c2ccc(C)cc2)cc1,nt,nt,nt,nt,nt,-9
CSc1ccc(CN2CCN(CC=C(C)C)C(CCO)C2)cc1 (configuration not stated),25*,-1,10,3,-5,0
COc1ccc(S(=O)(=O)Nc2cccc(Cl)c2)cc1OC,10,5,7,-8,4,-3
CCN1CCN(c2ccc(S(=O)(=O)N3CCCCC3)cc2NC(=O)/C=C/c2cc(OC)ccc2OC)CC1,26*,-7,-2,-17,0,0
C[C@@H]1OC(c2ccccc2)N(C)[C@H]2C[C@H]3c4[nH]c5cccc(-c6ccccc6)c5c4CCN3C[C@@H]12 (some centres not stated),nt,nt,nt,nt,nt,6
N#C/C(=C(/O)CCl)c1nc2c(s1)CCc1ccccc1-2,21,2,-2,13,30*,32*
Cn1ccc2cc(S(=O)(=O)N3CCN(S(=O)(=O)c4c(F)cccc4F)CC3)ccc21,nt,nt,nt,nt,nt,8
Cc1ccc(O)c(NC(=S)NC(=O)/C=C/c2ccco2)c1,25*,2,7,-6,-5,11
COC(=O)[C@H](CC(C)C)N(CCCc1cn(Cc2ccccc2)nn1)S(=O)(=O)c1ccc(F)cc1Br,nt,nt,nt,nt,nt,-3
Fc1ccc2nc(-c3ccc(CN4CCC5(CC4)CNc4ccccc45)cc3)c(-c3ccccc3)nc2c1,nt,nt,nt,nt,nt,7
CC1CCCC(NC(=O)Cc2ccc(Br)cc2)C1C (configuration not stated),9,-1,3,-11,-4,-4
CC(C)CNC(=O)OCc1cn(Cc2cccc(Cl)c2)nn1,nt,nt,nt,nt,nt,-3
CCC(=O)Nc1ccc(S(=O)(=O)Nc2c(C)nc3nc[nH]n3c2=O)cc1,4,2,7,3,-2,-4
CCC[C@H]1[C@@H](OC(=O)NC2CCC2)CC[C@@]23CCCN2C(=O)CCC[C@@H]13,nt,nt,nt,nt,nt,-1
CCOc1ccc2c(c1)c(C(C)=O)c(C)n2-c1ccccc1,26*,0,3,-17,-7,-13
COCc1ccc(O)c2ncccc12,4,2,2,9,-2,5
SMILES,pPAFAH FP inh,PAFAH1B2 FP inh,PAFAH1B3 FP inh,HTRA1 inhibitor,PAFAH2 inh,ABHD4 inh
Cc1ccccc1/C(N)=N/OC(=O)c1ccc(F)cc1,4,14,5,4,4,-5
Cc1ccc(-c2nnc(NC(=O)COc3ccc(F)cc3Cl)o2)cc1C,nt,nt,nt,nt,nt,-1
O=C(NCc1cccnc1)C(=O)Nc1nc(C23CC4CC(CC(C4)C2)C3)cs1,3,33*,8,-4,23,-19
O=[N+]([O-])c1cccnc1Oc1cc(Cl)c(Cl)cc1Cl,nt,nt,nt,-14,nt,-7
CCCC(=O)OCC(=O)Nc1ccc(OC(F)F)cc1,4,-1,1,4,7,1
S=c1[nH]nc(-c2ccco2)n1C1CCCCC1,4,26*,10,3,4,3
Cc1ccc(C2SCC(=O)N2Cc2ccccc2)cc1 (configuration not stated),3,29*,5,-2,6,0
S=c1nc(C2COc3ccccc3O2)[nH][nH]1 (configuration not stated),3,7,8,10,1,-1
CC(C)(C)N1C(=O)Cc2c1nc(N)c1c(N)nc(N3CCCCC3CO)c(C#N)c21 (configuration not stated),19,4,-3,56*,5,nt
COc1cc(NC(=O)C2CCCN(S(=O)(=O)c3ccc(Br)s3)C2)cc(OC)c1 (configuration not stated),nt,nt,nt,nt,nt,-27
CCc1ccc(S(=O)(=O)/N=C2/C=C(Sc3ncn[nH]3)C(=O)c3ccccc32)cc1,6,50*,50*,26,41*,nt
Cc1ccc(S(=O)(=O)N(C)C)cc1NC(=O)COC(=O)CCC(=O)c1ccc(F)cc1,8,3,2,4,-2,0
O=C(CC12CC3CC(CC(C3)C1)C2)NCO,-1,3,-1,2,-2,-1
CCOC(=O)CSc1nnc(NC(=O)CN2CCN(C=O)CC2)s1,3,52*,4,3,2,7
Cc1ncc(CSc2ccc(Cl)cc2)c(CO)c1O,0,27*,6,0,1,7
O=C(COC(=O)COc1ccccc1)NC12CC3CC(CC(C3)C1)C2,13,25*,-2,2,2,2
CCOc1ccc(C(=O)OCC(=O)NCCNC(=O)COC(=O)c2ccc(OCC)cc2)cc1,3,-1,5,2,-2,8
O=C(CN1C(=O)NC2(CCCCC2)C1=O)Nc1cccc(Cl)c1Cl,5,7,5,1,0,8
C[C@H]1[C@@H](c2ccccc2)Oc2ccc(Cl)cc2S(=O)(=O)N1Cc1cccc(Cl)c1,nt,nt,nt,nt,nt,-5
CCN(CC)c1ccc(/C=C/c2cc(-c3ccccc3)c3ccccc3n2)cc1,25*,-2,4,25,-5,-110
S=c1[nH]nc(-c2ccccc2Br)n1Cc1ccccc1,0,29*,2,8,2,-2
Cc1[nH]n(-c2ccccc2)c(=O)c1C(C[N+](=O)[O-])c1ccc(Br)cc1 (configuration not stated),5,35*,23,-11,7,8
